# Assay results as given in ChEMBL document CHEMBL3272070, “Cycloalkanoindoles. 1. Syntheses and antiinflammatory actions of some acidic tetrahydrocarbazoles, cyclopentindoles, and cycloheptindoles” (J Med Chem, 1976).
# The source made the active and inactive calls. The rule behind the calls is not given here.
# How the values were obtained:
# Rattus norvegicus [1] = species on record: Rattus norvegicus; experiment: Ratio of ED50 for ulcerogenicity in 24-hrs starved Charles-River rat to ED50 for chronic antiinflammatory activity against adjuvant-induced arthritis in rat
# Method in brief: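 Ratio of ulcerogenic UD50 to therapeutic ED50. UD50: single oral dose in 24 h-starved male Charles River rats, stomach lesions scored at 18 h. Therapeutic ED50: adjuvant-arthritic rats dosed orally days 14–22, with a ≥0.5 ml decrease in paw volume as the response. Both values were derived by probit analysis.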
# Rattus norvegicus [2] = experiment: Ratio of ED50 for acute antiinflammatory activity against carrageenan-induced paw edema in rat to ED50 for chronic antiinflammatory activity against adjuvant-induced arthritis in rat
# Rattus norvegicus [3] = experiment: Acute antiinflammatory activity in po dosed rat assessed as inhibition of carrageenan-induced paw edema; type: functional
# Rattus norvegicus [4] = experiment: Chronic antiinflammatory activity against adjuvant-induced arthritis in po dosed rat assessed as decrease in volume of paw administered for 9 days starting 14 days after adjuvant injection and continued until day 22 by therapeutic test; type: functional
# Method in brief: (§1)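 Adjuvant arthritis was induced in groups of six rats by injecting Mycobacterium butyricum in mineral oil into the left hind foot pad. Oral dosing ran from day 14 to day 22 (nine doses). Injected-paw volume was measured by mercury displacement, and a decrease of ≥0.5 ml counted as a therapeutic effect. ED50 was derived by probit analysis of responder counts. The maximum screening dose was 100 mg/kg.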
# Rattus norvegicus [5] = experiment: Ulcerogenicity in po dosed 24-hrs starved Charles-River rat assessed as lesions on stomach administered as single dose measured after 18 hrs; type: toxicity, organism-based; conditions: in vivo
# Method in brief: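 Male Charles River rats were starved 24 h and given a single oral dose. After 18 h they were killed by ether inhalation and their stomachs examined for lesions (erosion or ulcer). UD50, the dose producing lesions in 50% of rats, was derived by probit analysis.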
# Rattus norvegicus [6] = experiment: Chronic antiinflammatory activity against adjuvant-induced arthritis in rat assessed as decrease in volume of paw at 100 mg/kg, po administered for 9 days starting 14 days after adjuvant injection and continued until day 22 by therapeutic test; type: functional, organism-based; design: dose 100 mg/kg; method in brief: as §1
# Rattus norvegicus [7] = experiment: Chronic antiinflammatory activity against adjuvant-induced arthritis in rat assessed as decrease in volume of paw at 25 mg/kg, po administered for 9 days starting 14 days after adjuvant injection and continued until day 22 by therapeutic test; type: functional, organism-based; design: dose 25 mg/kg; method in brief: as §1
# Rattus norvegicus [8] = experiment: Chronic antiinflammatory activity against adjuvant-induced arthritis in rat assessed as decrease in volume of paw at 10 mg/kg, po administered for 9 days starting 14 days after adjuvant injection and continued until day 22 by therapeutic test; type: functional, organism-based; design: dose 10 mg/kg; method in brief: as §1
smiles,measurement,setting,value
CCCc1cccc2c3c([nH]c12)C(CC)(CC(=O)O)CCC3 (stereo not drawn),Ratio ED50,Rattus norvegicus [1],24
same,Ratio,Rattus norvegicus [2],10
same,ED50,Rattus norvegicus [3],10.5 mg/kg
same,ED50,Rattus norvegicus [4],1.1 mg/kg
same,ED50,Rattus norvegicus [5],24 mg/kg
O=C(O)C1CCc2c([nH]c3ccccc23)C1 (stereo not drawn),Activity,Rattus norvegicus [6],inactive
CCC1(CC(=O)O)CCc2c1[nH]c1ccccc21 (stereo not drawn),ED50,Rattus norvegicus [4],100 mg/kg
CCC1(CC(=O)O)CCCc2c1[nH]c1c(C(C)C)cccc21 (stereo not drawn),ED50,Rattus norvegicus [4],5.4 mg/kg
CC1(CC(=O)O)CCc2c1[nH]c1ccccc21 (stereo not drawn),Activity,Rattus norvegicus [7],inactive
CCc1cccc2c3c([nH]c12)C(CC)(CC(=O)O)CCCC3 (stereo not drawn),ED50,Rattus norvegicus [4],> 50 mg/kg
CCc1cccc2c3c([nH]c12)C(C)(CC(=O)O)CCCC3 (stereo not drawn),Activity,Rattus norvegicus [8],inactive
CCC1(CC(=O)O)CCCc2c1[nH]c1ccc(OC)cc21 (stereo not drawn),Activity,Rattus norvegicus [7],inactive
O=C(O)C1CCc2c([nH]c3ccc(Cl)cc23)C1 (stereo not drawn),ED50,Rattus norvegicus [3],10.2 mg/kg
same,ED50,Rattus norvegicus [4],21.3 mg/kg
CCCC1(CC(=O)O)OCCc2c1[nH]c1ccccc21 (stereo not drawn) [PRODOLIC ACID],Ratio ED50,Rattus norvegicus [1],75
same,ED50,Rattus norvegicus [3],89.9 mg/kg
same,ED50,Rattus norvegicus [4],9 mg/kg
same,ED50,Rattus norvegicus [5],678 mg/kg
COc1ccc2[nH]c3c(c2c1)CCC(C(=O)O)C3 (stereo not drawn),ED50,Rattus norvegicus [3],12.7 mg/kg
same,ED50,Rattus norvegicus [4],20 mg/kg
COc1ccc2cc([C@H](C)C(=O)O)ccc2c1 [NAPROXEN],Ratio ED50,Rattus norvegicus [1],13
same,ED50,Rattus norvegicus [4],2.1 mg/kg
same,ED50,Rattus norvegicus [5],28 mg/kg
O=C(O)CC1CCCc2c1[nH]c1ccccc21 (stereo not drawn),Activity,Rattus norvegicus [6],inactive
CCc1cccc2c3c([nH]c12)C(CC)(CC(=O)O)CC3 (stereo not drawn),ED50,Rattus norvegicus [4],6.2 mg/kg
CCCCc1cccc2c3c([nH]c12)C(CC)(CC(=O)O)CCC3 (stereo not drawn),ED50,Rattus norvegicus [4],4.2 mg/kg
CC1(CC(=O)O)CCCc2c1[nH]c1ccccc21 (stereo not drawn),Activity,Rattus norvegicus [6],inactive
CCC1(CC(=O)O)CCCc2c1[nH]c1ccccc21 (stereo not drawn),ED50,Rattus norvegicus [4],3.3 mg/kg
CCCCC1C(=O)N(c2ccccc2)N(c2ccccc2)C1=O [PHENYLBUTAZONE],ED50,Rattus norvegicus [4],5.4 mg/kg
same,ED50,Rattus norvegicus [5],100 mg/kg
COc1ccc2c(c1)c(CC(=O)O)c(C)n2C(=O)c1ccc(Cl)cc1 [INDOMETHACIN],ED50,Rattus norvegicus [4],0.2 mg/kg
CCCC1(CC(=O)O)CCCc2c1[nH]c1ccccc21 (stereo not drawn),ED50,Rattus norvegicus [4],20 mg/kg
CCc1cccc2c3c([nH]c12)C(C)(CC(=O)O)CC3 (stereo not drawn),ED50,Rattus norvegicus [4],> 50 mg/kg
CCc1cccc2c3c([nH]c12)C(CC)(CC(=O)O)CCC3 (stereo not drawn),ED50,Rattus norvegicus [4],1.9 mg/kg
CCc1cccc2c3c([nH]c12)C(CC)(CC(=O)O)OCC3 (stereo not drawn) [ETODOLAC],Ratio ED50,Rattus norvegicus [1],85
same,ED50,Rattus norvegicus [3],10.2 mg/kg
same,ED50,Rattus norvegicus [4],0.7 mg/kg
same,ED50,Rattus norvegicus [5],60 mg/kg
